{"source": "ChEMBL document CHEMBL1124899", "about": "(J Med Chem, 1990)", "type_in_all_cases": "cell membranes, Membrane", "key": {"[1]": {"biological_target": "T1, D(2) dopamine receptor (Rattus norvegicus, UniProt P61169)", "T1 sequence (P61169 whole entry)": "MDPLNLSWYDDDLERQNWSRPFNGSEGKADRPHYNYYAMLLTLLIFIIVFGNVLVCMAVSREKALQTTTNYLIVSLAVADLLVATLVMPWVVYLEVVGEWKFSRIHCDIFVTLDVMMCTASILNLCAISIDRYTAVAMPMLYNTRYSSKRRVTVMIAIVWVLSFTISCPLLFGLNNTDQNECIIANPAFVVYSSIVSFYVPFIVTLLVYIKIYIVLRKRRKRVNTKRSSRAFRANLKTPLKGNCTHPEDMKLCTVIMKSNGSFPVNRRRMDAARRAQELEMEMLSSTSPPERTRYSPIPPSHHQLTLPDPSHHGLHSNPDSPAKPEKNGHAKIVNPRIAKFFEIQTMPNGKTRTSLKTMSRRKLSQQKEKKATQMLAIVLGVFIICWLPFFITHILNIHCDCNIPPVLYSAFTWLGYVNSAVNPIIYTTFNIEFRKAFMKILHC", "assay": "Compound was evaluated for the inhibition of [3H]spiperone binding to dopamine receptor D2 of rat striatal membranes", "in_short": "(§1)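 Rat striatal membranes were washed twice at 20,000g and suspended at 3.5 mg wet weight/mL in 50 mM Tris-HCl pH 7.4 with 120 mM NaCl, 5 mM KCl, 2 mM CaCl2, 1 mM MgCl2. Displacement of 0.1 nM [3H]spiperone (final) by 6-7 concentrations of test drug. Nonspecific binding defined with 1 μM (+)-butaclamol. Triplicates, repeated on three days. IC50 from log-probit plot.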"}, "[2]": {"biological_target": "D(1A) dopamine receptor (Rattus norvegicus, UniProt P18901)", "sequence (P18901 whole entry)": "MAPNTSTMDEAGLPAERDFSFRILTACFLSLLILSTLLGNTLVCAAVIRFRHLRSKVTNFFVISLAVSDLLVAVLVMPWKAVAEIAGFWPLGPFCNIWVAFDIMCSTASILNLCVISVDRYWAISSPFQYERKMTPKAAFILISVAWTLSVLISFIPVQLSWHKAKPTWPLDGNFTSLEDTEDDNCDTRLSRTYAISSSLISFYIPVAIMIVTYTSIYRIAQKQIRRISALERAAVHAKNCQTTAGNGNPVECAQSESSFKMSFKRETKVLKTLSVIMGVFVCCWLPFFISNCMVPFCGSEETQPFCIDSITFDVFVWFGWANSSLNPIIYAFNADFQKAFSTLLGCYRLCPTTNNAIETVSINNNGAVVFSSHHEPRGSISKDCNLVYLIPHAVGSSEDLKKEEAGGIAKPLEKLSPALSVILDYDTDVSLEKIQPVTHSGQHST", "assay": "Compound was evaluated for the inhibition of [3H]-SCH- 23390 binding to Dopamine receptor D1 of rat striatal membranes", "in_short": "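Rat striatum homogenized in Tris-HCl pH 7.4, pellet washed twice at 20,000g and resuspended at 3.5 mg wet weight/mL in 50 mM Tris-HCl with 120 mM NaCl, 5 mM KCl, 2 mM CaCl2, 1 mM MgCl2. Triplicates, three separate days. IC50 by log-probit analysis.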"}, "[3]": {"biological_target": "T1, D(2) dopamine receptor", "assay": "Compound was evaluated for the inhibition of [3H]spiperone binding to Dopamine receptor D2 of rat striatal membranes", "in_short": "as §1"}}}
{"compound": "CCCN(CCC)CCc1ccc(F)c(O)c1", "values": [{"measurement": "IC50", "setting": "[1]", "result": 0.95, "unit": "µM"}, {"measurement": "IC50", "setting": "[2]", "result": 11.4, "unit": "µM"}]}
{"compound": "CCCN(CCc1ccccc1)CCc1ccc(F)c(O)c1", "values": [{"measurement": "IC50", "setting": "[1]", "result": 0.25, "unit": "µM"}, {"measurement": "IC50", "setting": "[2]", "result": 10.9, "unit": "µM"}]}
{"compound": "CCN(CCc1ccccc1)CCc1ccc(F)c(O)c1", "values": [{"measurement": "IC50", "setting": "[2]", "result": 8, "unit": "µM"}]}
{"compound": "CCCN(CC)CCc1ccc(F)c(O)c1", "values": [{"measurement": "IC50", "setting": "[1]", "result": 1.97, "unit": "µM"}, {"measurement": "IC50", "setting": "[2]", "result": 11.1, "unit": "µM"}]}
{"compound": "CCCN(CCc1ccccc1)CCc1ccc(O)c(F)c1", "values": [{"measurement": "IC50", "setting": "[1]", "result": 0.58, "unit": "µM"}, {"measurement": "IC50", "setting": "[2]", "result": 38, "unit": "µM"}]}
{"compound": "NCCc1ccc(F)c(O)c1", "values": [{"measurement": "IC50", "setting": "[3]", "result": 4.64, "unit": "µM"}, {"measurement": "IC50", "setting": "[2]", "result": 6.15, "unit": "µM"}]}
